In ChEMBL document CHEMBL1122321, “Synthesis and transport applications of 3-aminobicyclo[3.2.1] octane-3-carboxylic acids” (1983) one finds Thr uptake and MeAIB uptake data, which are given here for two molecules.

Common to all, as to type: functional
The species named for test [1] is Rattus norvegicus. Put plainly: Inhibition of threonine (0.5*10e-4) uptake by rat Hepatoma cells(HTC) at the specified Conc of 10 mM expressed as nM/mg of protein/min. The method in brief: (§1)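 HTC hepatoma monolayers were grown in Medium 199 (pH 7.4, 26 mM NaHCO₃, antibiotics, 5–8% FBS) under 5% CO₂/95% air and seeded 3–4 days before testing. A 1-min uptake ran in Krebs-Ringer phosphate (pH 7.4, 37 °C), then the cells were washed with ice-cold Na⁺-free choline medium. Cells were extracted with 5% TCA and counted by scintillation. Protein was measured by modified Lowry with SDS and a BSA standard.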

For test [2], the species on record is Rattus norvegicus. Put plainly: Inhibition of threonine (0.5*10e-4) uptake by rat Hepatoma cells(HTC) at the specified Conc of 0.5 mM expressed as nM/mg of protein/min. In short, it runs like this:
as §1

The test system of test [3] is Mus musculus. Put plainly: Inhibition of MeAIB(10e-4) uptake by Ehrlich cell at the specified Conc of 0.25 mM expressed as mM/kg of cell water/min. In short, it runs like this:
(§2)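 ¹⁴C-MeAIB uptake by Ehrlich ascites tumor cells propagated in Swiss white mice and washed in Na⁺-free media. Uptake ran for 1 min at 37 °C in 5% cell suspensions in Na⁺-containing Krebs-Ringer bicarbonate under 5% CO₂–O₂ (pH 7.4). Stopped by ice-cold dilution and centrifugation. ¹⁴C in the medium and in a sulfosalicylic acid cell extract was counted by liquid scintillation. Extracellular water was measured by sucrose.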

The subject of test [4] is Mus musculus. Put plainly: Inhibition of MeAIB(10e-4) uptake by Ehrlich cell at the specified Conc of 10 mM expressed as mM/kg of cell water/min. In short, it runs like this:
as §2

For test [5], the species on record is Rattus norvegicus. Put plainly: Inhibition of threonine (0.5*10e-4) uptake by rat Hepatoma cells(HTC) at the specified Conc of 2.5 mM expressed as nM/mg of protein/min. In short, it runs like this: as §1
Test [6] has as its system Mus musculus. Put plainly: Inhibition of MeAIB(10e-4) uptake by Ehrlich cell at the specified Conc of 2.5 mM expressed as mM/kg of cell water/min. The method in brief: as §2
For test [7], the system named is Mus musculus. Kind of test: Inhibition of MeAIB(10e-4) uptake by Ehrlich cell at the specified Conc of 0.5 mM expressed as mM/kg of cell water/min. The method in brief:
as §2

On to `CC(O)C(N)C(=O)O` (stereo not drawn), for which, in the test filed under Rattus norvegicus [1], the Thr uptake is listed as 0.12.
`N[C@]1(C(=O)O)C[C@@H]2CC[C@@H](C2)C1`: the Thr uptake in the test filed under Rattus norvegicus [2] amounted to 3.81; in the test listed under Rattus norvegicus [5], 3.52; in the test filed under Rattus norvegicus [1], 3.45. The MeAIB uptake is reported as 0.67 in the test with Mus musculus [3], 0.61 in the test with Mus musculus [4], 0.64 with Mus musculus [6] and 0.66 in the test with Mus musculus [7].
